{"data": "Measured values from different studies", "TOP2A": "DNA topoisomerase 2-alpha (TOP2A, Homo sapiens, UniProt P11388)", "TNKS2": "Poly [ADP-ribose] polymerase tankyrase-2 (TNKS2, Homo sapiens, UniProt Q9H2K2)", "FLT3 ITD": "Receptor-type tyrosine-protein kinase FLT3 (FLT3, Homo sapiens, UniProt P36888, ITD)", "FLT3 F691L": "Receptor-type tyrosine-protein kinase FLT3 (FLT3, Homo sapiens, UniProt P36888, F691L)", "note": "Protocols differ between the studies behind these lines."}
{"Compound": "CN1CCC(CNc2ccc3ncc(-c4cccc(OC(F)(F)F)c4)n3n2)CC1", "target": "5-hydroxytryptamine receptor 2B (HTR2B, Homo sapiens, UniProt P41595)", "observed": "calcium signal", "mode": "antagonist", "IC50 [nM]": 2810}
{"Compound": "CN(C)c1cccc(Nc2nc(-c3ccncc3)nc3c2CNCC3)c1", "target": "TOP2A", "observed": "enzyme activity", "mode": "inhibitor", "IC50 [nM]": 140000}
{"Compound": "Cc1n[nH]c2ccc3nc(-c4ccc(C(=O)NCCN(C)C)cc4F)c4c(c3c12)CCCCC4", "target": "Receptor-type tyrosine-protein kinase FLT3 (FLT3, Homo sapiens, UniProt P36888)", "observed": "enzyme activity", "mode": "inhibitor", "IC50 [nM]": 138}
{"Compound": "Cc1cc(C(=O)N2CC(N3CCN(C(=O)c4nccs4)CC3)C2)ccc1-c1ccc(F)c(Cl)c1", "target": "Monoglyceride lipase (MGLL, Homo sapiens, UniProt Q99685)", "observed": "enzyme activity", "mode": "inhibitor", "method": "fluorescence", "IC50 [nM]": 5.15}
{"Compound": "CC(C)(O)c1ccc(-c2nc3cc(NC(=O)c4ccc(-c5ccccc5)nc4)ccc3c(=O)[nH]2)cc1", "target": "TNKS2", "observed": "enzyme activity", "mode": "inhibitor", "IC50 [nM]": 10.6}
{"Compound": "CN(C)CCNC(=O)c1ccc(-c2nc3ccc4[nH]ncc4c3c3c2CCCC3)c(F)c1", "target": "FLT3 ITD", "observed": "enzyme activity", "mode": "inhibitor", "IC50 [nM]": 112}
{"Compound": "Cn1cc(C2=C(c3cn(CCCSC(=N)N)c4ccccc34)C(=O)NC2=O)c2ccccc21", "target": "Mitogen-activated protein kinase kinase kinase 8 (MAP3K8, Homo sapiens, UniProt P41279)", "observed": "enzyme activity", "mode": "inhibitor", "IC50 [nM]": 11000}
{"Compound": "CN(C)CCNC(=O)c1ccc(-c2nc3ccc4[nH]ncc4c3c3c2CCCCC3)cc1", "target": "FLT3 F691L", "observed": "enzyme activity", "mode": "inhibitor", "IC50 [nM]": 287}
{"Compound": "CC(C)(O)c1ccc(-c2nc3cc(NC(=O)c4cnc(OCc5ccccc5)nc4)ccc3c(=O)[nH]2)cc1", "target": "TNKS2", "observed": "enzyme activity", "mode": "inhibitor", "IC50 [nM]": 16.3}
{"Compound": "CCCCCCC#Cc1cncc(-c2nnc(SCc3cc([N+](=O)[O-])cc([N+](=O)[O-])c3)n2CCOC2OC(CN)C(O)C2O)c1 (stereo not drawn)", "target": "mraY (Staphylococcus aureus, UniProt Q2FZ93)", "observed": "enzyme activity", "mode": "inhibitor", "IC50 [nM]": 78000}
{"Compound": "C=CCn1c(=O)c2cnc(Nc3ccc(N4CCN(C)CC4)cc3)nc2n1-c1ccc2c(n1)[C@@](O)(CC)CC2", "target": "Serine/threonine-protein kinase PLK1 (PLK1, Homo sapiens, UniProt P53350)", "observed": "target engagement in cells", "method": "BRET", "IC50 [nM]": "> 10000"}
{"Compound": "Cc1n[nH]c2ccc3nc(-c4ccc(C(=O)NCCN(C)C)cc4)c4c(c3c12)CCCCC4", "target": "FLT3 F691L", "observed": "enzyme activity", "mode": "inhibitor", "IC50 [nM]": 104}
{"Compound": "COc1cc(-c2ccccc2)ncc1C(=O)Nc1ccc2c(=O)[nH]c(-c3ccc(C(C)(C)O)cc3)nc2c1", "target": "TNKS2", "observed": "enzyme activity", "mode": "inhibitor", "IC50 [nM]": 3.46}
{"Compound": "O=C(NC1CCCCC1)c1ccc(-c2nc3ccc4[nH]ncc4c3c3c2CCCC3)cc1", "target": "FLT3 ITD", "observed": "enzyme activity", "mode": "inhibitor", "IC50 [nM]": "> 1000"}
{"Compound": "CNc1cccc(Nc2nc(-c3ccncc3)nc3c2CNCC3)c1", "target": "TOP2A", "observed": "enzyme activity", "mode": "inhibitor", "IC50 [nM]": 160000}
